# Several values for one entry are separate records, joined by “and”; a condition that tells them apart may be missing. Equal entries are not always repeated.
# Tested on: Fibroblast
# Assay: Multiplex assay against human fibroblast
# Type: toxicity, cell-based
# Outline: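 Per cents of healthy-nucleus cells form the tubulin, mitochondrial-mass and membrane-permeability phenotype values. Live cells were stained at seeding with Hoechst33342, BioTracker Green Microtubule Cytoskeleton Dye, MitoTracker Red and Annexin V Alexa Fluor 680. After compound addition they were imaged on a CQ1 microscope at 37°C and 5% CO2, and CellPathfinder machine-learning gating split them into Hoechst high-intensity objects or normal cells, normal cells into healthy, pyknosed or fragmented nuclei, and pyknosed cells into mitotic or apoptotic.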
# [1] = 12 h, 1 µM, compound concentration 1 uM, replicate 1
# [2] = 12 h, 1 µM, compound concentration 1 uM, replicate 2
# [3] = 24 h, 1 µM, compound concentration 1 uM, replicate 1
# [4] = 24 h, 1 µM, compound concentration 1 uM, replicate 2
# [5] = 12 h, 10 µM, compound concentration 10 uM, replicate 1
# [6] = 12 h, 10 µM, compound concentration 10 uM, replicate 2
# [7] = 24 h, 10 µM, compound concentration 10 uM, replicate 1
# [8] = 24 h, 10 µM, compound concentration 10 uM, replicate 2
# [9] = 48 h, 1 µM, compound concentration 1 uM, replicate 1
# [10] = 48 h, 1 µM, compound concentration 1 uM, replicate 2
# [11] = 48 h, 10 µM, compound concentration 10 uM, replicate 1
# [12] = 48 h, 10 µM, compound concentration 10 uM, replicate 2
smiles,measurement,setting,value
CN([C@@H](Cc1ccc(OS(=O)(=O)c2cccc3cnccc23)cc1)C(=O)N1CCN(c2ccccc2)CC1)S(=O)(=O)c1cccc2cnccc12,Population Apoptotic (%),[1],54% and 75%
same,Population Fragmented Nuclei (%),[1],29%
same,Population Healthy Nuclei (%),[1],56% and 53%
same,Population Hoechst High Intensity Objects (%),[1],8% and 14%
same,Population Membrane Permeable-Phenotype (%),[1],45%
same,Population Mitotic Cells (%),[1],45% and 25%
same,Population Normal (%),[1],91% and 85%
same,Population Pyknosed Nuclei (%),[1],13% and 17%
same,Population Tubulin-Different-Phenotype (%),[1],57% and 69%
same,Total Cell Count,[1],348 and 189
same,Population Apoptotic (%),[2],50% and 80%
same,Population Fragmented Nuclei (%),[2],53% and 70%
same,Population Healthy Nuclei (%),[2],39% and 14%
same,Population Hoechst High Intensity Objects (%),[2],30% and 41%
same,Population Mitochondria Different-Phenotype (%),[2],39% and 60%
same,Population Mitotic Cells (%),[2],50% and 20%
same,Population Normal (%),[2],69% and 58%
same,Population Pyknosed Nuclei (%),[2],6% and 14%
same,Population Tubulin-Different-Phenotype (%),[2],82% and 80%
same,Total Cell Count,[2],84 and 58
same,Population Apoptotic (%),[3],66% and 59%
same,Population Fragmented Nuclei (%),[3],23% and 30%
same,Population Healthy Nuclei (%),[3],61% and 59%
same,Population Hoechst High Intensity Objects (%),[3],15% and 13%
same,Population Membrane Permeable-Phenotype (%),[3],30% and 21%
same,Population Mitotic Cells (%),[3],33% and 40%
same,Population Normal (%),[3],84% and 86%
same,Population Pyknosed Nuclei (%),[3],15% and 10%
same,Population Tubulin-Different-Phenotype (%),[3],70% and 47%
same,Total Cell Count,[3],184 and 365
same,Population Fragmented Nuclei (%),[4],76% and 52%
same,Population Healthy Nuclei (%),[4],14% and 38%
same,Population Hoechst High Intensity Objects (%),[4],33% and 25%
same,Population Membrane Permeable-Phenotype (%),[4],40% and 25%
same,Population Mitochondria Different-Phenotype (%),[4],40% and 33%
same,Population Normal (%),[4],66% and 74%
same,Population Pyknosed Nuclei (%),[4],8% and 9%
same,Population Tubulin-Different-Phenotype (%),[4],60% and 91%
same,Total Cell Count,[4],51 and 85
Cl.O=c1c2cccn2c2ccccc2n1CCCN1CCC(c2ccc(Cl)cc2)CC1,Population Apoptotic (%),[1],68%
same,Population Fragmented Nuclei (%),[1],21%
same,Population Healthy Nuclei (%),[1],61%
same,Population Hoechst High Intensity Objects (%),[1],12%
same,Population Membrane Permeable-Phenotype (%),[1],10%
same,Population Mitochondria Different-Phenotype (%),[1],15%
same,Population Mitotic Cells (%),[1],31%
same,Population Normal (%),[1],87%
same,Population Pyknosed Nuclei (%),[1],17%
same,Population Tubulin-Different-Phenotype (%),[1],40%
same,Total Cell Count,[1],123
same,Population Apoptotic (%),[2],60%
same,Population Fragmented Nuclei (%),[2],16%
same,Population Healthy Nuclei (%),[2],73%
same,Population Hoechst High Intensity Objects (%),[2],8%
same,Population Membrane Permeable-Phenotype (%),[2],0%
same,Population Mitochondria Different-Phenotype (%),[2],56%
same,Population Mitotic Cells (%),[2],40%
same,Population Normal (%),[2],91%
same,Population Pyknosed Nuclei (%),[2],9%
same,Population Tubulin-Different-Phenotype (%),[2],30%
same,Total Cell Count,[2],119
same,Population Apoptotic (%),[5],48%
same,Population Fragmented Nuclei (%),[5],28%
same,Population Healthy Nuclei (%),[5],42%
same,Population Hoechst High Intensity Objects (%),[5],30%
same,Population Membrane Permeable-Phenotype (%),[5],5%
same,Population Mitochondria Different-Phenotype (%),[5],52%
same,Population Mitotic Cells (%),[5],51%
same,Population Normal (%),[5],69%
same,Population Pyknosed Nuclei (%),[5],28%
same,Population Tubulin-Different-Phenotype (%),[5],84%
same,Total Cell Count,[5],175
same,Population Apoptotic (%),[6],78%
same,Population Fragmented Nuclei (%),[6],21%
same,Population Healthy Nuclei (%),[6],57%
same,Population Hoechst High Intensity Objects (%),[6],11%
same,Population Membrane Permeable-Phenotype (%),[6],74%
same,Population Mitochondria Different-Phenotype (%),[6],98%
same,Population Mitotic Cells (%),[6],21%
same,Population Normal (%),[6],89%
same,Population Pyknosed Nuclei (%),[6],21%
same,Population Tubulin-Different-Phenotype (%),[6],98%
same,Total Cell Count,[6],58
same,Population Apoptotic (%),[3],48%
same,Population Fragmented Nuclei (%),[3],28%
same,Population Healthy Nuclei (%),[3],44%
same,Population Hoechst High Intensity Objects (%),[3],11%
same,Population Membrane Permeable-Phenotype (%),[3],12%
same,Population Mitochondria Different-Phenotype (%),[3],10%
same,Population Mitotic Cells (%),[3],51%
same,Population Normal (%),[3],88%
same,Population Pyknosed Nuclei (%),[3],27%
same,Population Tubulin-Different-Phenotype (%),[3],45%
same,Total Cell Count,[3],121
same,Population Apoptotic (%),[4],25%
same,Population Fragmented Nuclei (%),[4],16%
same,Population Healthy Nuclei (%),[4],70%
same,Population Hoechst High Intensity Objects (%),[4],7%
same,Population Membrane Permeable-Phenotype (%),[4],2%
same,Population Mitochondria Different-Phenotype (%),[4],38%
same,Population Mitotic Cells (%),[4],75%
same,Population Normal (%),[4],92%
same,Population Pyknosed Nuclei (%),[4],13%
same,Population Tubulin-Different-Phenotype (%),[4],19%
same,Total Cell Count,[4],147
same,Population Apoptotic (%),[7],67%
same,Population Fragmented Nuclei (%),[7],21%
same,Population Healthy Nuclei (%),[7],49%
same,Population Hoechst High Intensity Objects (%),[7],39%
same,Population Membrane Permeable-Phenotype (%),[7],7%
same,Population Mitochondria Different-Phenotype (%),[7],40%
same,Population Mitotic Cells (%),[7],32%
same,Population Normal (%),[7],60%
same,Population Pyknosed Nuclei (%),[7],29%
same,Population Tubulin-Different-Phenotype (%),[7],63%
same,Total Cell Count,[7],193
same,Population Apoptotic (%),[8],87%
same,Population Fragmented Nuclei (%),[8],14%
same,Population Healthy Nuclei (%),[8],64%
same,Population Hoechst High Intensity Objects (%),[8],7%
same,Population Membrane Permeable-Phenotype (%),[8],72%
same,Population Mitochondria Different-Phenotype (%),[8],98%
same,Population Mitotic Cells (%),[8],12%
same,Population Normal (%),[8],92%
same,Population Pyknosed Nuclei (%),[8],20%
same,Population Tubulin-Different-Phenotype (%),[8],98%
same,Total Cell Count,[8],65
same,Population Apoptotic (%),[9],45%
same,Population Fragmented Nuclei (%),[9],43%
same,Population Healthy Nuclei (%),[9],36%
same,Population Hoechst High Intensity Objects (%),[9],14%
same,Population Membrane Permeable-Phenotype (%),[9],11%
same,Population Mitochondria Different-Phenotype (%),[9],2%
same,Population Mitotic Cells (%),[9],54%
same,Population Normal (%),[9],85%
same,Population Pyknosed Nuclei (%),[9],19%
same,Population Tubulin-Different-Phenotype (%),[9],47%
same,Total Cell Count,[9],142
same,Population Apoptotic (%),[10],66%
same,Population Fragmented Nuclei (%),[10],44%
same,Population Healthy Nuclei (%),[10],52%
same,Population Hoechst High Intensity Objects (%),[10],11%
same,Population Membrane Permeable-Phenotype (%),[10],5%
same,Population Mitochondria Different-Phenotype (%),[10],1%
same,Population Mitotic Cells (%),[10],33%
same,Population Normal (%),[10],88%
same,Population Pyknosed Nuclei (%),[10],2%
same,Population Tubulin-Different-Phenotype (%),[10],55%
same,Total Cell Count,[10],120
same,Population Apoptotic (%),[11],81%
same,Population Fragmented Nuclei (%),[11],28%
same,Population Healthy Nuclei (%),[11],50%
same,Population Hoechst High Intensity Objects (%),[11],48%
same,Population Membrane Permeable-Phenotype (%),[11],2%
same,Population Mitochondria Different-Phenotype (%),[11],46%
same,Population Mitotic Cells (%),[11],18%
same,Population Normal (%),[11],51%
same,Population Pyknosed Nuclei (%),[11],22%
same,Population Tubulin-Different-Phenotype (%),[11],78%
same,Total Cell Count,[11],193
same,Population Apoptotic (%),[12],56%
same,Population Fragmented Nuclei (%),[12],27%
same,Population Healthy Nuclei (%),[12],52%
same,Population Hoechst High Intensity Objects (%),[12],55%
same,Population Membrane Permeable-Phenotype (%),[12],3%
same,Population Mitochondria Different-Phenotype (%),[12],48%
same,Population Mitotic Cells (%),[12],44%
same,Population Normal (%),[12],44%
same,Population Pyknosed Nuclei (%),[12],19%
same,Population Tubulin-Different-Phenotype (%),[12],72%
same,Total Cell Count,[12],281
